12 compounds from paper PMC3361693 (Chemistry & biology, 2012) can be followed below.

Data set [1] has as its system E. coli JB525. As to the kind of experiment: QS inhibition: GFP production in E. coli JB525. The format is cell-based, Escherichia coli.
For data set [2], the system named is E. coli JB525. As to the kind of experiment: Growth inhibitory. The format is cell-based, Escherichia coli.
Another data set has as its system TNF-α. As to the kind of experiment: qRT-PCR transcript level in LPS-stimulated RAW 264.7 cells: TNF-α. The format is cell-based, murine. Particulars: after 6 h of treatment. The method, boiled down: (§1)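 Murine RAW264.7 macrophages were LPS-stimulated and treated with the test compound for 6 h, alongside untreated LPS-stimulated cells. RNA was isolated and reverse-transcribed to cDNA. Transcripts of TNF-α, IL-1β, IL-6 and iNOS were quantified by qRT-PCR and expressed as fold change versus untreated cells. Three replicates were run, reported as mean ± standard deviation, with Student's t-test (p < 0.05).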
(Real-time PCR tracks product formation cycle by cycle.)

Data set [3] relates to V. harveyi BB120. As to the kind of experiment: Growth inhibitory. It is filed as cell-based, Vibrio harveyi.
For data set [4], the system named is V. harveyi BB120. As to the kind of experiment: microbe, parasite or virus in culture. It is filed as cell-based, Vibrio harveyi.
In the next data set the test system is IL-6. As to the kind of experiment: qRT-PCR transcript level in LPS-stimulated RAW 264.7 cells: IL-6. It is filed as cell-based, murine. The following applies: after 6 h of treatment. Summed up: as §1
A further data set has as its system Raw264.7 cells. As to the kind of experiment: Cytotoxicity / cell survival in Raw264.7 cells. Particulars: for IC50: read-out: Cytotoxicity in Raw264.7 cells (IC50), Raw264.7 cells.
The subject of a further data set is iNOS. As to the kind of experiment: qRT-PCR transcript level in LPS-stimulated RAW 264.7 cells: iNOS. The format is cell-based, murine. Particulars: after 6 h of treatment. Summed up: as §1
In the next data set the test system is IL-1β. As to the kind of experiment: qRT-PCR transcript level in LPS-stimulated RAW 264.7 cells: IL-1β. It is filed as cell-based, murine. Particulars: after 6 h of treatment. The method, boiled down: as §1
In data set [5] the test system is NO production by LPS-stimulated RAW264.7 murine macrophages. As to the kind of experiment: Inhibition of NO production by LPS-stimulated murine macrophages. The format is cell-based. The following applies: Mus musculus.
Data set [6] in a line: Cytotoxicity / cell survival in Raw264.7 cells. Particulars: mouse.
Where [7] appears, read: read-out: QS inhibition (IC50) E. coli, inhibition of GFP production, E. coli JB525, OHHL autoinducer.
The mark [8] stands for this setting: read-out: QS inhibition (IC50) V. harveyi, inhibition of bioluminescence, V. harveyi BB120.
The mark [9] stands for this setting: RAW264.7, read-out: NO inhibition (IC50), dash with footnote b.
The mark [10] stands for this setting: Escherichia coli, read-out: QS inhibition (IC50) E. coli, dash with footnote d.
Where [11] appears, read: Vibrio harveyi, read-out: QS inhibition (IC50) V. harveyi, dash with footnote d.
The mark [12] stands for this setting: RAW264.7, read-out: NO inhibition (IC50 ± SD).
The mark [13] stands for this setting: Vibrio harveyi, read-out: QS inhibition (IC50) V. harveyi.
Setting [14] is: Escherichia coli, read-out: QS inhibition (IC50) E. coli.

In brackets after ≈: the same amount, converted by molar mass. Like-named read-outs stand apart in the source and are kept apart here.

Usually IC50 stands for the concentration that inhibits the measured activity by half. As for `O=C(/C=C/CCl)O[C@@H]1COC(=O)C1` [Compound 1, Honaucin A], the IC50 is 38.5 µM in the data set with E. coli JB525 [1] (setting [7]), 5.6 µM in the data set on V. harveyi BB120 [4] (setting [8]) and above 49 µM with Raw264.7 cells. Further, the “growth inhibitory effects: none observed up to concentration” value (“growth inhibitory effects” below) in the data set with E. coli JB525 [2] and in the data set with V. harveyi BB120 [3] was above 610 µM each time. The “reduction in transcripts of TNF-α” value in the data set with TNF-α is −9.3 fold. The “reduction in transcripts of IL-6” value in the data set on IL-6 is −19.0 fold. In addition, the “therapeutic window between NO inhibitory effect and cytotoxicity” value in the data set on Raw264.7 cells (RAW264.7 cells, cytotoxicity IC50 vs NO inhibition IC50) is on record as “greater than ten-fold”. Also, the “reduction in transcripts of iNOS” value in the data set with iNOS was −11.8 fold. The “reduction in transcripts of IL-1β” value in the data set on IL-1β is on record as −154.6 fold.

For the compound `COC(=O)C[C@H](O)COC(=O)/C=C/CCl` [Compound 3, Honaucin C], the IC50 in the data set with E. coli JB525 [1] (setting [7]) was found to be 576 µM; with V. harveyi BB120 [4] (setting [8]) it was 14.6 µM; in the data set on Raw264.7 cells it was 30 µM. In addition, the “growth inhibitory effects” value in the data set with E. coli JB525 [2] and in the data set with V. harveyi BB120 [3] was above 483 µM throughout.

For the compound `O=C1OCCC1O` (racemic) [Compound 6, (R/S)-2-hydroxy-γ-butyrolactone], the IC50 in data set [5] (setting [9]) is above 30 µg/mL; in the data set on E. coli JB525 [1] (setting [10]), above 125 µg/mL; in the data set with V. harveyi BB120 [4] (setting [11]), above 125 µg/mL; in data set [6], above 98 µM.

On to `C/C=C/C(=O)O` [Compound 9, crotonic acid], for which the IC50 in [5] (setting [9]) was above 30 µg/mL; in data set [5] (setting [12]) it was above 116 µM; in the data set with E. coli JB525 [1] (setting [10]), above 125 µg/mL; in the data set with V. harveyi BB120 [4] (setting [11]) it was above 125 µg/mL; in data set [6] (RAW264.7 macrophage cells) it was above 116 µM.

For the compound `O=C(O)/C=C/CI` [Compound 15, 4-iodocrotonic acid], the values for the IC50 (in [5] (setting [12]); in the data set on V. harveyi BB120 [4] (setting [13]); in data set [6] (RAW264.7 macrophage cells)) were 1.2 ± 0.2 µM, 1.2 µM and 10 µM, respectively. In addition, the “MIC (antibiotic effect)” value with E. coli JB525 [2] stood at 18 µM (≈ 3.82 µg/mL). Also, in the data set with V. harveyi BB120 [3], the “growth inhibitory effects” value is above 32 µM.

For `O=C(/C=C/CCl)O[C@H]1COC(=O)C1` [Compound 17, epi-honaucin A], the IC50 in the data set with E. coli JB525 [1] (setting [7]) is 260 µM; with V. harveyi BB120 [4] (setting [8]), 22.1 µM; in the data set on Raw264.7 cells, above 49 µM.

For the compound `CCOC(=O)C[C@H](O)COC(=O)/C=C/CCl` [Compound 2, Honaucin B], the figures for the IC50 in the data set with E. coli JB525 [1] (setting [7]), with V. harveyi BB120 [4] (setting [8]) and in the data set on Raw264.7 cells were 908 µM, 17.6 µM and 16 µM, respectively. Also, the “growth inhibitory effects” value in the data set on E. coli JB525 [2] and with V. harveyi BB120 [3] was above 458 µM in each case.

As for `O=C(O)/C=C/CBr` [Compound 14, 4-bromocrotonic acid], the IC50 in [5] (setting [12]) turned out to be 3.5 ± 0.5 µM; in the data set with V. harveyi BB120 [4] (setting [13]), 10.5 µM; in data set [6] (RAW264.7 macrophage cells) it was 35 µM. Also, the “MIC (antibiotic effect)” value with E. coli JB525 [2] turned out to be 188 µM (≈ 31 µg/mL).

As to `O=C(O)/C=C/CCl` [Compound 7, 4-chlorocrotonic acid], the IC50 in data set [5] (setting [12]) was 28 ± 4.3 µM; in the data set with E. coli JB525 [1] (setting [14]), 152 µM; in the data set with V. harveyi BB120 [4] (setting [13]), 72.5 µM; in data set [6] (RAW264.7 macrophage cells), 80 µM.

As to `O=C1C[C@H](O)CO1` [Compound 4, (S)-3-hydroxy-γ-butyrolactone], the IC50 in the data set with E. coli JB525 [1] (setting [10]) is above 125 µg/mL; with V. harveyi BB120 [4] (setting [11]) it was above 125 µg/mL; in data set [6], above 98 µM.

With `O=C1C[C@@H](O)CO1` [Compound 5, (R)-3-hydroxy-γ-butyrolactone], the IC50 in the data set with E. coli JB525 [1] (setting [10]) was above 125 µg/mL; in the data set on V. harveyi BB120 [4] (setting [11]) it was above 125 µg/mL; in data set [6], above 98 µM.

As to `O=C(O)/C=C/CF` [Compound 13, 4-fluorocrotonic acid], the IC50 in data set [5] (setting [12]) was 11.6 ± 4.3 µM; in the data set on E. coli JB525 [1] (setting [14]), above 304 µM; in the data set with V. harveyi BB120 [4] (setting [13]), 167 µM; in data set [6] it was above 288 µM.
